Test results taken from ChEMBL document CHEMBL4513216, “Probing the Open Global Health Chemical Diversity Library for Multistage-Active Starting Points for Next-Generation Antimalarials” (ACS Infect Dis, 2020).

Test: Toxicity liver stage against HepG2, at 10uM
Format: cell-based
Parameters: test concentration 10 uM, cell line HepG2-A16-CD81EGFP
Details: human, HepG2-A16-CD81EGFP cells; read-out: INHIBITION
How it was run: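 Uninfected HepG2-A16-CD81EGFP cells, 3 × 10^3 per well, 1536-well, plated on prespotted compound at 10 μM final, parasite-free screening media added to match infected plates; puromycin 10 μM positive, DMSO 0.5% negative; run in parallel with 48 h PbLuc assay at 37 °C, 5% CO2; viability by CellTiter-Glo luminescence, normalized to controls.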

Structure (SMILES) | cytotoxicity at 10 µM [%]
N#Cc1ccc(CN2CCC(CCc3ccc(O)cc3)CC2)cc1 | 38.8
CCOCc1nc(N2CCCC2)sc1C(=O)NCCC(=O)OCC | -3.66
CCN1CCN(C(=O)CCn2cccc2)CC1 | 7.66
O=C1CCNc2ncc(-c3cccc(Cl)c3)cc2CN1C1CC1 | 8.55
CC(C)CCc1cc(C(=O)O)nc2[nH]c(=O)[nH]c(=O)c12 | 4.31
COc1cc2nc(C)n(CC(=O)NCCN(C)C)c(=O)c2cc1OC | -7.18
O=C(Cc1csc(-c2ccccc2F)n1)NCc1ccc(C(=O)O)cc1 | -3.85
CC(C)C(=O)N1CCN(c2cc(N(C)C)cnn2)CC1 | -6.45
CO[C@H]1CCN(C(=O)c2cc(C)on2)C[C@@H]1Cc1ccccc1 | 4.06
Cc1nnc(C[C@@H]2COC[C@H]3CN(C(=O)c4ccco4)C[C@@H]23)o1 | -8.75
CCC(C)N1CCc2nc(N3CCCC3)nc(NC(C)C)c2C1 (stereo not drawn) | 8.53
O=C(NC1CC1)[C@H]1C[C@H]2OCC[C@H]2N(Cc2ccco2)C1 | 8.88
O=c1[nH]c2nc(N3CCCC3)ncc2c(=O)n1-c1cccc(F)c1 | 8.24
O=C1CC(c2ccc(O)cc2)c2c(n3ccsc3nc2=O)N1 (stereo not drawn) | -3.12
CC(C)c1noc(-c2ccc(-n3cnc(C(=O)O)c3)nc2)n1 | -2.06
COc1ccc(-c2nnsc2C(=O)N2CCN(C(C)=O)CC2)cc1 | -0.145
CNC(=O)[C@@]12CCC3(CCN(C(C)=O)CC3)[C@@H]1CN(S(C)(=O)=O)C2 | -3.61
O=C1NC(c2ccccc2)=N[C@@]12CC[C@@H]1CN(CC3CCOCC3)C[C@@H]12 | 4.01
CCCN1CCN(C(=O)c2ccn(COc3ccc(F)cc3)n2)CC1 | 8.88
CC(C)C(=O)N1CCN(c2ncnc3cc4c(cc23)OCCO4)CC1 | 2.41
Cc1cc(N2CCOC(c3ccccn3)C2)nc(N)n1 (stereo not drawn) | 4.4
CN(C)Cc1cccc(-c2cccnc2C(=O)NCc2ccco2)c1 | 4.16

Structure (SMILES) | cytotoxicity at 10 µM [%]
CCC(=O)N1CCCCC[C@@H]2[C@@H]1[C@H](c1cccc(F)c1)CN2C | 8.63
CCOCCCNS(=O)(=O)c1ccc2c(c1)NC(=O)C(C)O2 (stereo not drawn) | -3.57
O=C(O)c1ccccc1-c1ccc(Cn2c(=O)cc[nH]c2=O)cc1 | 5.64
NCC(=O)N1CCCC(O)(CN2CCN(c3ccccc3)CC2)CC1 (stereo not drawn) | -7.58
Cc1cc(N2CCC(Cc3cnccn3)C2)ncn1 (stereo not drawn) | -3.24
Cc1ccc(CN2CCc3nc(C(C)C)nc(O)c3CC2)s1 | 0.913
CS(=O)(=O)c1cn[nH]c1C1CCCN(C(=O)Cn2cccn2)C1 (stereo not drawn) | -11.7
CNc1cc(C2CCCN2S(=O)(=O)c2cccc(F)c2)ccn1 (stereo not drawn) | -22.7
Cc1noc(C)c1-c1nc(N(C)CCN(C)C)ncc1-c1cnccn1 | -12.4
Cc1cnc(-c2nc(C3CCN(C(=O)Cc4ccsc4)CC3)no2)cn1 | -29.5
Clc1ccccc1CN1CCCC(c2nnc(-c3cnccn3)o2)C1 (stereo not drawn) | -10.3
O=C(NCCN1CCOCC1)Nc1cnc2cc(Cl)ccc2c1O | -24
COc1ccc(CN(C)[C@@H]2CN(C(=O)c3cnn(C)c3)C[C@H]2O)cc1 | -21.9
CNc1cncc(C2CCCN2C(=O)c2ccc3nc(C)[nH]c3c2)n1 (stereo not drawn) | -8.94
O=C(N[C@@H]1CN(Cc2ccc(F)c(F)c2)C[C@H]1O)c1cscn1 | -3.78
CC(CCc1cccn1C)NC(=O)Nc1cccn(C)c1=O (stereo not drawn) | 3.14
Cn1c(N)nnc1SC1CCCN(c2ccccc2)C1=O (stereo not drawn) | 0.296
CC(C)c1nc(NS(=O)(=O)c2ccccc2Cl)no1 | 10
Cc1ccc(CN(C(=O)NC2CCS(=O)(=O)C2)C2CC2)o1 (stereo not drawn) | -155
Cc1ccccc1NC(=O)CCNC(=O)c1ccoc1 | -0.714
CCOc1cc(NC(=O)N2CCOC3(CCC3)C2)ccc1C | -0.535
COC1CCN(CC(=O)NCc2ccc(OCC(N)=O)cc2)CC1 | -0.094

Structure (SMILES) | cytotoxicity at 10 µM [%]
O=C(CNC1(c2ccc(Cl)cc2)CCOCC1)NC1CCCC1 | 2.32
Cc1nc(CN(C)Cc2cc3c(cc2OC(F)F)OCO3)cs1 | 8.68
CCCn1nc2c(cc1=O)CN(Cc1c(C)noc1C)CC2 | -5.03
Cc1ccc(C)c(NC(=O)Cc2c(C)nc3c(c2C)c(=O)[nH]n3C)c1 | 15.4
O=C(NCc1ccncc1)N(Cc1ccc(F)cc1F)C1CC1 | 3.9
CCc1noc(C(C)N2CCN(CC(=O)N3CCOCC3)CC2)n1 (stereo not drawn) | 6.01
CNC(=O)c1cccc(CCNc2ccccn2)c1 | 1.68
CC1CCN(CC2CCN(C(=O)c3c[nH]c4ncccc34)CC2)CC1 | 10
CCNC(=O)CNC(=O)c1ccn(S(=O)(=O)c2ccc(C)cc2)c1 | -5.73
CCn1nc2c(cc1=O)CN(CCOc1ccccc1C#N)CC2 | 19.2
O=S(=O)(NCCc1nnc2ccccn12)c1cccnc1 | 1.9
COc1cc(C(=O)NCCc2cccc(C)c2)on1 | 0.572
N#Cc1cc(F)c(NCCCOCC2CCOC2)c(F)c1 (stereo not drawn) | 6.43
COCC(NC(=O)NCc1sccc1C)c1ccco1 (stereo not drawn) | -3.25
CC(C)(C)NC(=O)CNc1ccc(C#N)c(C(F)(F)F)c1 | -1.28
O=C(CCc1ccsc1)NCC1CCN(c2ccccc2)C1 (stereo not drawn) | 21.1
Cc1cc(N2CCC(N(C)C(=O)c3ccccc3)CC2)nc(C)n1 | -4.69
CN(C)C(CNC(=O)c1cccc(-n2cnnn2)c1)c1ccccc1Cl (stereo not drawn) | -6.08
O=C(NCC1Cn2nnc(-c3ccsc3)c2CO1)N1CCCC1 (stereo not drawn) | -110
Cc1occc1C(=O)N1CCN2C[C@H](Oc3cccnc3)C[C@H]2C1 | -4.15
CCOc1ccccc1CC(=O)N1C[C@@H](C(=O)O)[C@H](C2CC2)C1 | 1.12
Nc1ccc(-c2cc(O)cc(CCC3CCCCN3)c2)cn1 (stereo not drawn) | -9.66

Structure (SMILES) | cytotoxicity at 10 µM [%]
CC(C)CN1C[C@@H](C(=O)O)C[C@@H](C(=O)NCc2ccncc2)C1 | -147
Cc1nc(N(C)C)ncc1C(=O)N[C@H]1Cc2ccccc2[C@@H]1N | 1.81
CC1CCN(S(=O)(=O)N2CCc3c(c(C(=O)O)nn3CC3CC3)C2)CC1 | -0.65
CN(C)C(=O)N1CC[C@@H](c2ccc3ccccc3c2)[C@H](O)C1 | -5.81
Cc1ccccc1[C@@H]1CN(Cc2c(C)noc2C)C[C@H]1C(=O)O | -7.74
COC(=O)[C@@H]1CCCN1C(=O)c1cn(CCCc2ccccc2)nn1 | 3.15
Cc1ccc(N2CCN(C(=O)CCc3n[nH]c(C)n3)CC2=O)cc1 | -4.06
O=C(NCCc1csc(-c2ccncc2)n1)C1CC(=O)N(C2CC2)C1 (stereo not drawn) | -8.44
CN(CC1(O)CCCN(CCC2CCCCC2)C1=O)C1CCOCC1 (stereo not drawn) | 12.7
CCOCCNc1nc(C2CCCC2)nc2c1cnn2C | -11
Cn1ccnc1CN1CCN(Cc2ccc(C#N)cc2)CC1 | -10.3
NC(=O)C1CN(C(=O)Nc2ccccc2SC2CCCC2)CCO1 (stereo not drawn) | -5.15
Cc1cnn(C2CCCN(C(=O)CCc3cnn(C)c3)C2)c1 (stereo not drawn) | -11.1
NC(=O)c1cccc(CN2CCc3c(ncn3C3CC3)C2)c1 | -4.6
CCN(CC)CC(=O)N1CCN(c2nc(C)cc(OC)n2)CC1 | -10.4
NC(=O)Cn1cc(NC(=O)N2CCCCCC2)cn1 | -11.8
Cc1cnn(CC2CCCN2Cc2ncc(-c3ccc(F)cc3)o2)c1 (stereo not drawn) | -17.6
O=C(c1cccc2c1OCCO2)N1CCCC1c1noc(C2CC2)n1 (stereo not drawn) | -14.5
CCC(O)CN1CCN(C(=O)c2ccn(-c3ccccc3)n2)CC1 (stereo not drawn) | -9.33
O=C(NCCc1ccccn1)C1CC(=O)N(CC(F)(F)F)C1 (stereo not drawn) | -25.2
Cc1ccc(CC(=O)N2CCN(c3nccs3)CC2)s1 | -13
CCOCC(O)CN1CCN(C(=O)C2CCCCC2)CC1 (stereo not drawn) | -21.5

Structure (SMILES) | cytotoxicity at 10 µM [%]
Cc1cnc(CN(C)C2CCN(CCc3cnn(C)c3)C2)o1 (stereo not drawn) | 5.44
COC(CNC(=O)N1CCC(n2cncn2)CC1)c1ccccc1 (stereo not drawn) | 4.33
CCc1nc(CN(C)C2CCN(Cc3ccc(C#N)cc3F)C2)no1 (stereo not drawn) | -7.12
Cn1cc(CN2CC[C@H]3CO[C@H](CNc4ncccn4)[C@H]3C2)cn1 | -15.6
O=C(NCc1cccs1)[C@]12COC[C@H]1CN(c1ncccn1)C2 | 11.6
CC(=O)NC1CCN(c2ccnc(C3CCNCC3)c2)CC1 | -6.15
CS(=O)(=O)N1Cc2nccn2CC(CNC(=O)c2cccnc2)C1 (stereo not drawn) | -143
COCCO[C@@H]1CCN(C(=O)c2ccc(C)o2)[C@@H]1Cc1cccnc1 | -12.2
O=S(=O)(c1cccs1)N1CC[C@H]2[C@H]1CCN2CC1CC1 | 2.94
COCC1COCCC12CCN(CCc1ccccc1)CC2 (stereo not drawn) | -26
CN(Cc1cccnc1)C[C@@H]1OC[C@H]2CN(Cc3ccoc3)CC[C@H]21 | -137
Cc1ccc(N2C[C@@H]3CN(Cc4ccoc4)CCO[C@@H]3C2)nn1 | -12.8
CS(=O)(=O)NC[C@H]1OC[C@H]2CN(CCc3ccccc3)CC[C@H]21 | -3.53
CCN1CCCC12CCCN(c1ncccn1)C2 (stereo not drawn) | 0.113
CC(C)N1CCc2c(c(COc3cncnc3)nn2CC2CC2)C1 | 1.7
CC(C)N(C)Cc1n[nH]c2c1CCN(C(=O)c1ccc[nH]1)C2 | -133
CC(C)(N)CNS(=O)(=O)Cc1cccc2cccnc12 | 14.5
O=C(c1cc[nH]n1)N1CCC2(CC1)CC(Oc1cccnc1)CO2 (stereo not drawn) | 6.7
CN(C)c1ncc(C(=O)N2C[C@H]3CC(Oc4ccccc4)C[C@H]3C2)cn1 (stereo partly drawn) | 2.54
Cc1cccc(S(=O)(=O)N2C[C@@H]3C[C@H](C(=O)NCC4CC4)[C@H](C2)O3)c1 | -2.35
